Reference: ChEMBL document CHEMBL1649247, “Fluoroquinolone resistance in Mycobacterium tuberculosis and mutations in gyrA and gyrB” (2009)
≈ marks a conversion by molar mass, not a printed value. Calls of active or inactive are those of the source. The rule behind the calls is not given here.

Key:
[1] = tested on: Mycobacterium tuberculosis; experiment: Antimycobacterial activity against multidrug-resistant Mycobacterium tuberculosis 03-0738 harboring gyrA Ala90Val mutant gene assessed as microbial susceptibility by agar proportion method; type: functional, organism-based
How it was run: (§1)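 Clinical isolates freshly subcultured on Löwenstein-Jensen medium at 37°C for no more than 4 weeks. Susceptibility by standard proportion method on 7H11 agar at breakpoints of 2 mg/liter ofloxacin and 0.5 mg/liter moxifloxacin and gatifloxacin. Drug stocks 1 mg/ml in 0.1 N NaOH, filter sterilized, held at −20°C under 2 months. Isolates scored susceptible or resistant.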

[2] = tested on: Mycobacterium tuberculosis; experiment: Antimycobacterial activity against Mycobacterium tuberculosis 08-0769 harboring gyrA putative promoter mutant gene assessed as microbial susceptibility by agar proportion method; type: functional, organism-based
How it was run: (§2)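 Clinical isolates freshly subcultured on Löwenstein-Jensen medium, held at 37°C no longer than 4 weeks. Fluoroquinolone stocks 1 mg/ml in 0.1 N NaOH, filter sterilized, kept at −20°C under 2 months. Standard proportion method on 7H11 agar; breakpoints 2 mg/liter ofloxacin, 0.5 mg/liter moxifloxacin and gatifloxacin; scored susceptible or resistant.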

[3] = tested on: Mycobacterium tuberculosis; experiment: Antimycobacterial activity against multidrug-resistant Mycobacterium tuberculosis 01-0930 harboring gyrA Ala90Val mutant gene assessed as microbial susceptibility by agar proportion method; type: functional, organism-based; how it was run: as §2
[4] = tested on: Mycobacterium tuberculosis; experiment: Antimycobacterial activity against Mycobacterium tuberculosis 08-0745 harboring gyrA Asp89Asn mutant gene assessed as microbial susceptibility by agar proportion method; type: functional, organism-based; how it was run: as §2
[5] = tested on: Mycobacterium tuberculosis; experiment: Antimycobacterial activity against multidrug-resistant Mycobacterium tuberculosis 08-0757 harboring gyrA Ala90Val mutant gene by resazurin microtiter assay; type: functional
How it was run: (§3)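 MIC was read by resazurin microtiter assay against ofloxacin, moxifloxacin and gatifloxacin. Isolates were used as fresh Löwenstein-Jensen subcultures kept at 37°C for no longer than 4 weeks.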

[6] = tested on: Mycobacterium tuberculosis; experiment: Antimycobacterial activity against multidrug-resistant Mycobacterium tuberculosis 02-2934 harboring gyrA Ala90Val mutant gene by resazurin microtiter assay; type: functional
How it was run: (§4)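 Isolates taken from fresh Löwenstein-Jensen subcultures grown at 37°C for at most 4 weeks. Drug stocks 1 mg/ml in 0.1 N NaOH, filter sterilized, stored at −20°C less than 2 months. MIC read by resazurin microtiter assay following a previously described protocol.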

[7] = tested on: Mycobacterium tuberculosis; experiment: Antimycobacterial activity against multidrug-resistant Mycobacterium tuberculosis 08-0746 assessed as microbial susceptibility by agar proportion method; type: functional, organism-based; how it was run: as §1
[8] = tested on: Mycobacterium tuberculosis; experiment: Antimycobacterial activity against multidrug-resistant Mycobacterium tuberculosis 03-0738 harboring gyrA Ala90Val mutant gene by resazurin microtiter assay; type: functional; how it was run: as §3
[9] = tested on: Mycobacterium tuberculosis; experiment: Antimycobacterial activity against Mycobacterium tuberculosis 08-0745 harboring gyrA Asp89Asn mutant gene by resazurin microtiter assay; type: functional; how it was run: as §4
[10] = tested on: Mycobacterium tuberculosis; experiment: Antimycobacterial activity against Mycobacterium tuberculosis 04-0649 harboring gyrA Asp94Asn mutant gene by resazurin microtiter assay; type: functional; how it was run: as §4
[11] = tested on: Mycobacterium tuberculosis; experiment: Antimycobacterial activity against Mycobacterium tuberculosis 02-1975 harboring gyrA Asp94Gly mutant gene by resazurin microtiter assay; type: functional; how it was run: as §4
[12] = tested on: Mycobacterium tuberculosis; experiment: Antimycobacterial activity against multidrug-resistant Mycobacterium tuberculosis 08-0790 harboring gyrA Ala90Val mutant gene assessed as microbial susceptibility by agar proportion method; type: functional, organism-based; how it was run: as §1
[13] = tested on: Mycobacterium tuberculosis; experiment: Antimycobacterial activity against multidrug-resistant Mycobacterium tuberculosis 08-0821 harboring gyrA Asp94Tyr mutant gene by resazurin microtiter assay; type: functional; how it was run: as §3
[14] = tested on: Mycobacterium tuberculosis; experiment: Antimycobacterial activity against multidrug-resistant Mycobacterium tuberculosis 02-2399 harboring gyrA Asp94Tyr mutant gene assessed as microbial susceptibility by agar proportion method; type: functional, organism-based; how it was run: as §2
[15] = tested on: Mycobacterium tuberculosis; experiment: Antimycobacterial activity against multidrug-resistant Mycobacterium tuberculosis 02-0319 harboring gyrA Asp94Ala mutant gene by resazurin microtiter assay; type: functional; how it was run: as §4
[16] = tested on: Mycobacterium tuberculosis; experiment: Antimycobacterial activity against multidrug-resistant Mycobacterium tuberculosis 01-2230 harboring gyrA Asp94Gly mutant gene by resazurin microtiter assay; type: functional; how it was run: as §4
[17] = tested on: Mycobacterium tuberculosis; experiment: Antimycobacterial activity against multidrug-resistant Mycobacterium tuberculosis 01-2834 by resazurin microtiter assay; type: functional; how it was run: as §4
[18] = tested on: Mycobacterium tuberculosis; experiment: Antimycobacterial activity against multidrug-resistant Mycobacterium tuberculosis 02-2934 harboring gyrA Ala90Val mutant gene assessed as microbial susceptibility by agar proportion method; type: functional, organism-based; how it was run: as §2
[19] = tested on: Mycobacterium tuberculosis; experiment: Antimycobacterial activity against multidrug-resistant Mycobacterium tuberculosis 08-0797 harboring gyrA Ala90Val mutant gene by resazurin microtiter assay; type: functional; how it was run: as §3
[20] = tested on: Mycobacterium tuberculosis; experiment: Antimycobacterial activity against multidrug-resistant Mycobacterium tuberculosis 08-0744 harboring gyrA Asp94Tyr mutant gene by resazurin microtiter assay; type: functional; how it was run: as §3
[21] = tested on: Mycobacterium tuberculosis; experiment: Antimycobacterial activity against multidrug-resistant Mycobacterium tuberculosis 08-0810 harboring gyrA Asp94Tyr mutant gene by resazurin microtiter assay; type: functional; how it was run: as §3
[22] = tested on: Mycobacterium tuberculosis; experiment: Antimycobacterial activity against Mycobacterium tuberculosis 08-0771 harboring gyrA putative promoter mutant gene assessed as microbial susceptibility by agar proportion method; type: functional, organism-based; how it was run: as §2
[23] = tested on: Mycobacterium tuberculosis; experiment: Antimycobacterial activity against multidrug-resistant Mycobacterium tuberculosis 01-2230 harboring gyrA Asp94Gly mutant gene assessed as microbial susceptibility by agar proportion method; type: functional, organism-based; how it was run: as §2
[24] = tested on: Mycobacterium tuberculosis; experiment: Antimycobacterial activity against multidrug-resistant Mycobacterium tuberculosis 01-0172 harboring gyrA Asp94Ala mutant gene assessed as microbial susceptibility by agar proportion method; type: functional, organism-based; how it was run: as §2
[25] = tested on: Mycobacterium tuberculosis; experiment: Antimycobacterial activity against multidrug-resistant Mycobacterium tuberculosis 08-0821 harboring gyrA Asp94Tyr mutant gene assessed as microbial susceptibility by agar proportion method; type: functional, organism-based; how it was run: as §1
[26] = tested on: Mycobacterium tuberculosis; experiment: Antimycobacterial activity against multidrug-resistant Mycobacterium tuberculosis 99-1914 harboring gyrA Asp94Gly mutant gene by resazurin microtiter assay; type: functional; how it was run: as §3
[27] = tested on: Mycobacterium tuberculosis; experiment: Antimycobacterial activity against multidrug-resistant Mycobacterium tuberculosis 02-2399 harboring gyrA Asp94Tyr mutant gene by resazurin microtiter assay; type: functional; how it was run: as §4
[28] = tested on: Mycobacterium tuberculosis; experiment: Antimycobacterial activity against multidrug-resistant Mycobacterium tuberculosis 02-1234 harboring gyrA Asn533Thr gyrB mutant gene by resazurin microtiter assay; type: functional; how it was run: as §4
[29] = tested on: Mycobacterium tuberculosis; experiment: Antimycobacterial activity against multidrug-resistant Mycobacterium tuberculosis 01-2614 harboring gyrA Asp94Gly mutant gene by resazurin microtiter assay; type: functional; how it was run: as §4
[30] = tested on: Mycobacterium tuberculosis; experiment: Antimycobacterial activity against multidrug-resistant Mycobacterium tuberculosis 08-0777 assessed as microbial susceptibility by agar proportion method; type: functional, organism-based; how it was run: as §1
[31] = tested on: Mycobacterium tuberculosis; experiment: Antimycobacterial activity against multidrug-resistant Mycobacterium tuberculosis 01-2614 harboring gyrA Asp94Gly mutant gene assessed as microbial susceptibility by agar proportion method; type: functional, organism-based; how it was run: as §2

SMILES | Activity [1] | Activity [2] | Activity [3] | Activity [4] | MIC [6] | Activity [7] | MIC [8] | MIC [9] | MIC [10] | MIC [11] | Activity [12] | MIC [13] | Activity [14] | MIC [15] | MIC [16] | MIC [17] | Activity [18] | MIC [19] | MIC [21] | Activity [22] | further results
COc1c(N2CCNC(C)C2)c(F)cc2c(=O)c(C(=O)O)cn(C3CC3)c12 (stereo unspecified) [GATIFLOXACIN] | inactive | Active | inactive | inactive | 0.25 µg/mL (≈ 0.666 µM) | Active | 0.25 µg/mL (≈ 0.666 µM) | 1 µg/mL (≈ 2.66 µM) | 1 µg/mL (≈ 2.66 µM) | 1 µg/mL (≈ 2.66 µM) | inactive | 1 µg/mL (≈ 2.66 µM) | inactive | 0.25 µg/mL (≈ 0.666 µM) | 1 µg/mL (≈ 2.66 µM) | 0.5 µg/mL (≈ 1.33 µM) | inactive | 0.5 µg/mL (≈ 1.33 µM) | 1 µg/mL (≈ 2.66 µM) | Active | MIC [5]: 1 µg/mL (≈ 2.66 µM); MIC [20]: 1 µg/mL (≈ 2.66 µM); Activity [23]: inactive; Activity [24]: inactive; Activity [25]: inactive; MIC [26]: 1 µg/mL (≈ 2.66 µM); MIC [27]: 0.25 µg/mL (≈ 0.666 µM); MIC [28]: 0.5 µg/mL (≈ 1.33 µM); MIC [29]: 1 µg/mL (≈ 2.66 µM); Activity [30]: Active; Activity [31]: inactive
CC1COc2c(N3CCN(C)CC3)c(F)cc3c(=O)c(C(=O)O)cn1c23 (stereo unspecified) [OFLOXACIN] | inactive | Active | inactive | inactive | 4 µg/mL (≈ 11.1 µM) | Active | 4 µg/mL (≈ 11.1 µM) | 4 µg/mL (≈ 11.1 µM) | 16 µg/mL (≈ 44.3 µM) | 8 µg/mL (≈ 22.1 µM) | inactive | 8 µg/mL (≈ 22.1 µM) | inactive | 4 µg/mL (≈ 11.1 µM) | 8 µg/mL (≈ 22.1 µM) | 4 µg/mL (≈ 11.1 µM) | inactive | 4 µg/mL (≈ 11.1 µM) | 8 µg/mL (≈ 22.1 µM) | Active | MIC [5]: 8 µg/mL (≈ 22.1 µM); MIC [20]: 8 µg/mL (≈ 22.1 µM); Activity [23]: inactive; Activity [24]: inactive; Activity [25]: inactive; MIC [26]: 8 µg/mL (≈ 22.1 µM); MIC [27]: 4 µg/mL (≈ 11.1 µM); MIC [28]: 1 µg/mL (≈ 2.77 µM); MIC [29]: 16 µg/mL (≈ 44.3 µM); Activity [30]: Active; Activity [31]: inactive
COc1c(N2C[C@@H]3CCCN[C@@H]3C2)c(F)cc2c(=O)c(C(=O)O)cn(C3CC3)c12 [MOXIFLOXACIN] | inactive | Active | inactive | inactive | 0.25 µg/mL (≈ 0.623 µM) | Active | 0.25 µg/mL (≈ 0.623 µM) | 2 µg/mL (≈ 4.98 µM) | 4 µg/mL (≈ 9.96 µM) | 2 µg/mL (≈ 4.98 µM) | inactive | 4 µg/mL (≈ 9.96 µM) | inactive | 0.5 µg/mL (≈ 1.25 µM) | 2 µg/mL (≈ 4.98 µM) | 1 µg/mL (≈ 2.49 µM) | inactive | 1 µg/mL (≈ 2.49 µM) | 2 µg/mL (≈ 4.98 µM) | Active | Activity [23]: inactive; Activity [24]: inactive; Activity [25]: inactive; MIC [26]: 2 µg/mL (≈ 4.98 µM); MIC [27]: 0.5 µg/mL (≈ 1.25 µM); MIC [28]: 0.5 µg/mL (≈ 1.25 µM); MIC [29]: 2 µg/mL (≈ 4.98 µM); Activity [30]: Active; Activity [31]: inactive
